# Key:
# [1] = blood glucose; format: in vivo, mouse
# Procedure, shortened: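 DIO mice were fed 60%-fat HFD from 8 weeks of age, for 12 weeks (males) or 24 weeks (females); one male cohort was housed at 30 °C. The test compound was given s.c. every 2 days in 50 mM sodium phosphate/300 mM mannitol pH 6.9. Glucose and ketone bodies were read in tail-vein blood.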
# [2] = cumulative food intake; format: in vivo, mouse; settings: DIO mice, H + G49, 72 h, versus vehicle
# [3] = plasma ALT; format: in vivo, mouse; settings: DIO mice
# Procedure, shortened: (§1)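 Plasma ALT was read with Reflotron strips and plasma TGs by colorimetric assay. Serum FGF21 and plasma adiponectin and insulin were measured by ELISA.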
# [4] = tested on: brown adipocytes; assay: OCR in differentiated brown adipocytes; format: cell-based, mouse; settings: G49, 16 h
# Procedure, shortened: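 Brown preadipocytes were immortalised by retroviral SV40 Large T (20% FBS, 8 μg/mL polybrene, 48 h) at 70–80% confluence. Differentiation began with 2 days in induction medium (0.5 μM dexamethasone, 0.5 mM IBMX, indomethacin, 1 μM rosiglitazone).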
# [5] = tested on: eWAT stromal vascular fraction; assay: immune cell populations in eWAT SVF; format: in vivo, mouse
# Procedure, shortened: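 eWAT was digested, stopped with EDTA, filtered at 100 µm and red cells lysed in ACK. The SVF was stained 20 min at RT in FACS buffer (1 mM EDTA, 25 mM HEPES, 1% FBS in PBS) with a panel including CD45, CD11b, F4/80, Ly6G, CD11c, CD206, SiglecF, T/NK markers and IL-4, or isotype controls. Acquisition was on a FACSCanto II.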
# [6] = tested on: brown adipocytes; assay: fatty acid oxidation in brown adipocytes; format: cell-based, mouse; settings: G49, brown adipocytes
# Procedure, shortened: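 Palmitate oxidation to CO2 and to acid-soluble material (acyl-carnitine, Krebs cycle intermediates, acetyl-CoA) was measured in primary hepatocytes or differentiated brown adipocytes, with or without 500 nM test compound.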
# [7] = tested on: POMC neurons, arcuate nucleus; assay: cFos-positive POMC neurons in ARC; format: in vivo, mouse; settings: DIO mice
# Procedure, shortened: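 Brain slices were blocked 2 h at RT in PBS with 1% BSA and 0.1% Triton X-100. They were incubated overnight at 4 °C with anti-POMC and anti-c-Fos, then with secondary antibodies in 1% BSA/PBS for 2 h at RT, protected from light.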
# [8] = tested on: mouse adipocytes from eWAT; assay: lipolysis; format: cell-based; settings: isolated adipocytes from eWAT, 500 nM G49, 4 h
# [9] = tested on: pancreatic islets from DIO mice; assay: ex vivo glucose-stimulated insulin secretion; format: cell-based, mouse; settings: 500 nM G49, 1 or 24 h
# Procedure, shortened: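 Islets were plated at 100 per 3 mL and treated the next day with 500 nM test compound for 1 or 24 h. After 1 h preincubation in KRB (2.8 mM glucose, 0.25% BSA, pH 7.4, 37 °C), batches of 3 islets were stimulated 1 h with 2.8 or 16.7 mM glucose. Insulin was measured by ELISA and normalised per islet; n = 4 mice.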
# [10] = plasma insulin; format: in vivo, mouse; settings: DIO mice
# Procedure, shortened: as §1
# [11] = F4/80 and TH immunostaining of eWAT; format: in vivo, mouse; settings: G49, 6 h
# [12] = liver histology; format: in vivo, mouse; settings: DIO mice
# [13] = tested on: primary mouse hepatocytes; assay: insulin-induced AKT Ser473 phosphorylation in hepatocytes; format: cell-based; settings: pre-treatment with G49
# Procedure, shortened: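 Primary hepatocytes came from non-fasted male C57BL/6J mice fed HFD for 12 weeks, with or without in vivo treatment, by two-step collagenase perfusion. Cells were spun at 60 × g, purified on isotonic Percoll (1:1) at 230 × g and seeded on collagen. They were cultured 24 h at 37 °C, 5% CO2 before exposure to the test compound.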
# [14] = peptide concentration in plasma; format: in vivo, mouse; settings: DIO mice, 24 h post-injection, 100 nmol/kg s.c., n = 5; cAMP bioassay
# Procedure, shortened: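 Plasma activity was read in a cAMP assay on CHO cells expressing human GLP-1R, in HBSS pH 7.4 with 25 mM HEPES, 0.1% BSA and 0.5 mM IBMX. Serial dilutions were run in duplicate for 30 min at RT with HTRF detection. Standards were reference peptide spiked into 0.2% (final) naïve plasma. Sample ratio = sample EC50/reference EC50; concentration = known top concentration/ratio.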
# [15] = plasma TGs; format: in vivo, mouse; settings: DIO mice, G49, time course
# Procedure, shortened: as §1
sequence,measurement,setting,value
HSQGTFTSDYSKYLEEEAVRLFIC (40 kDa PEG) WLMNT-amide acetate salt [G49],blood glucose and adiposity,"[1]; female DIO mice, G49, 1 week",efficacy of G49 in reducing blood glucose and adiposity was also found in female mice
same,blood glucose and adiposity,"[1]; male DIO mice at thermoneutrality (30 °C), G49",in male mice housed at thermoneutrality
same,inhibition of cumulative food intake,[2],28.30 ± 2.61%
same,ALT elevation,"[3]; G49 + GCGRant, 6 h",hepatic lipid overload and ALT elevation were not observed
same,ALT activity,"[3]; G49, 6 h","an increase in lipid accumulation analyzed by H&E and oil-red O staining of liver sections, liver-to-body weight ratio, and alanine aminotransferase (ALT) activity"
same,mitochondrial respiration,[4],an increase in mitochondrial respiration
same,eWAT beiging signature,"[5]; DIO mice, G49 + ATGLi, 6 h",absence of the eWAT beiging signature
same,beige immune signature of SVF,"[5]; DIO mice, G49 + GCGRant, 6 h",loss of the beige immune signature of the SVF
same,Cd206+/Cd11c+ ratio in neutrophils,"[5]; SVF of eWAT, G49, 6 h",increased the Cd206^+/Cd11c^+ ratio
same,M2 and M1 macrophages,"[5]; SVF of eWAT, G49, 6 h","increase in M2 (Cd206^+) subpopulation, concomitantly with a decrease in M1 (Cd11c^+) cells"
same,eosinophils (SiglecF+/Cd11b+/Cd11c−),"[5]; SVF of eWAT, G49, 6 h",infiltration of eosinophils
same,neutrophil infiltration (Cd11b+Ly6g+),"[5]; SVF of eWAT, G49, 6 h",reduction in neutrophil infiltration
same,Cpt1b expression and FAO,[6],increased Cpt1b gene expression and FAO
same,"activated POMC neurons, 1 week","[7]; G49, 1 week",percentage of activated POMC neurons was reduced
same,"cFos-positive POMC neurons, early","[7]; G49, after first injection",increase in cFos-positive POMC neurons
same,glycerol and FFA release,[8],increased glycerol and FFA release
same,insulin secretion,[9],also observed by ex vivo treatment of pancreatic islets from DIO mice with G49
same,plasma insulin,"[10]; G49 + ATGLi, 6 h",plasma insulin was partly reduced
same,peak in insulin secretion,"[10]; G49 + Ex9-39, 6 h",Ex9-39 totally abolished this increase
same,peak in insulin secretion,"[10]; G49 + GCGRant, 6 h",partially blocked by the GCGRant
same,"plasma insulin, early","[10]; G49, 6 h",a rise in plasma insulin
same,F4/80 and TH positive immune cells,[11],F4/80 and Tyrosine Hydroxylase (TH) positive immune cells were found in some eWAT areas
same,hepatic lipid overload,"[12]; G49 + ATGLi, 6 h",absent in mice co-treated with ATGLi
same,"lipid accumulation, liver sections","[12]; G49, 6 h",an increase in lipid accumulation
same,insulin-induced AKT Ser473 phosphorylation,[13],increased insulin sensitivity manifested by elevations in insulin-induced AKTSer473 phosphorylation
same,peptide plasma level,[14],121.7 ± 12.88 nM
same,circulating TGs,[15],reached maximal levels at 24 h and decreased to basal levels at 48 h post-G49 treatment

# From paper PMC11605122 (Nature Communications, 2024)
